Data published in ChEMBL document CHEMBL1134537, “Potent dibasic GPIIb/IIIa antagonists with reduced prolongation of bleeding time: synthesis and pharmacological evaluation of 2-oxopiperazine derivatives” (J Med Chem, 2001).

Key:
Assay type in all cases: functional
Cavia porcellus [1] = assay: Effect on bleeding time when a dose of 9.0 ug/kg/min was administered to guinea pig
How it was run: (§1)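 Male guinea pigs (250–400 g) received continuous iv infusion of compound in 0.9% saline, with vehicle for controls. Template BT was taken 90 min after infusion start under pentobarbital (25 mg/kg ip), with hind limb shaved the day before and a pressure cuff proximal to the site. Each animal's value is the mean of two cuts; mean ± SE, n = 3. The cut-off is 900 s.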

Cavia porcellus [2] = species: Cavia porcellus; assay: In vitro inhibition of ADP induced aggregation in guinea pig platelets
How it was run: (§2)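 Guinea pig blood was taken by aortic puncture under pentobarbital into 3.15% citrate (1:10). PRP was adjusted to 4 × 10^5 platelets/μL and prewarmed 2 min at 37 °C with compound, stirred. Aggregation was induced with ADP (0.8–1 μM) and read as the change in light transmittance. IC50 with 95% CI.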

Cavia porcellus [3] = species: Cavia porcellus; assay: Ex vivo inhibition of ADP induced aggregation in guinea pig platelets
How it was run: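 Male guinea pigs (250–400 g) were given a continuous iv infusion in 0.9% saline, with vehicle for controls. At 90 min, citrated blood was drawn from the abdominal aorta under anesthesia and PRP was prepared. Aggregation was induced with submaximal ADP and read by light transmittance. ID50 in μg/kg/min with 95% CI, n = 2–5.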

[4] = Dose ratio for dose causing prolongation of bleeding time to 3 times the basel value vs ID50 value of ex-vivo ADP-induced platelet aggregation.
How it was run: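 Template bleeding time and ex vivo ADP aggregation measured in male guinea pigs 90 min after starting continuous iv infusion in 0.9% saline. BT(×3) is the dose prolonging BT to 3 times basal. The ratio is BT(×3) dose divided by the ex vivo ID50 dose.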

Cavia porcellus [5] = species: Cavia porcellus; assay: In vitro effect on ADP induced platelet aggregation in guinea pig platelet rich plasma; how it was run: as §2
Homo sapiens [6] = species: Homo sapiens; assay: In vitro effect on collagen induced human platelet aggregation
How it was run: (§3)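 Human citrated (3.8%) PRP adjusted to 3 × 10^5 platelets/μL was stirred and prewarmed 2 min at 37 °C with compound. Submaximal agonist was added (PAF, TRAP or collagen) and aggregation recorded as the change in light transmittance.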

Homo sapiens [7] = species: Homo sapiens; assay: In vitro effect on ADP induced platelet aggregation in human platelet rich plasma
How it was run: (§4)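 Human blood was collected into 3.8% citrate (1:10). PRP was adjusted to 3 × 10^5 platelets/μL and preincubated 2 min at 37 °C with compound, stirred at 1000 rpm. ADP (1–10 μM) was then added and light-transmittance aggregometry recorded. IC50 with 95% CI, n = 4.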

[8] = In vitro effect on ADP induced platelet aggregation in monkey platelet rich plasma; conditions: Cercopithecidae
How it was run: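 Monkey blood was drawn into 3.8% citrate (1:10). PRP at 3 × 10^5 platelets/μL was warmed 2 min at 37 °C with compound under stirring. Aggregation was triggered by ADP (30–40 μM) and measured by light transmittance. IC50 with 95% CI, n = 4.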

Homo sapiens [9] = species: Homo sapiens; assay: In vitro effect on PAF induced human platelet aggregation; how it was run: as §3
Homo sapiens [10] = species: Homo sapiens; assay: In vitro effect on TRAP induced human platelet aggregation; how it was run: as §3
Homo sapiens [11] = species: Homo sapiens; assay: In vitro effect on ADP induced human platelet aggregation; how it was run: as §4
Cavia porcellus [12] = assay: Effect on bleeding time when a dose of 10 ug/kg/min was administered to guinea pig; how it was run: as §1
Cavia porcellus [13] = assay: Effect on bleeding time when a dose of 6.0 ug/kg/min was administered to guinea pig; how it was run: as §1
Cavia porcellus [14] = assay: Effect on bleeding time when a dose of 4.0 ug/kg/min was administered to guinea pig; how it was run: as §1
Cavia porcellus [15] = assay: Effect on bleeding time when a dose of 8.0 ug/kg/min was administered to guinea pig; how it was run: as §1
Cavia porcellus [16] = assay: Effect on bleeding time when a dose of 6.5 ug/kg/min was administered to guinea pig; how it was run: as §1
Cavia porcellus [17] = assay: Effect on bleeding time when a dose of 2.2 ug/kg/min was administered to guinea pig; how it was run: as §1
Cavia porcellus [18] = assay: Effect on bleeding time when a dose of 4 ug/kg/min was administered to guinea pig; how it was run: as §1
Cavia porcellus [19] = assay: Effect on bleeding time when a dose of 0.9 ug/kg/min was administered to guinea pig; how it was run: as §1
Cavia porcellus [20] = assay: Effect on bleeding time when a dose of 1.4 ug/kg/min was administered to guinea pig; how it was run: as §1
Cavia porcellus [21] = assay: Effect on bleeding time when a dose of 2.5 ug/kg/min was administered to guinea pig; how it was run: as §1
Cavia porcellus [22] = assay: Effect on bleeding time when a dose of 2 ug/kg/min was administered to guinea pig; how it was run: as §1
Cavia porcellus [23] = assay: Effect on bleeding time when a dose of 5 ug/kg/min was administered to guinea pig; how it was run: as §1
Cavia porcellus [24] = assay: Effect on bleeding time when a dose of 5.0 ug/kg/min was administered to guinea pig; how it was run: as §1
Cavia porcellus [25] = assay: Effect on bleeding time when a dose of 0.2 ug/kg/min was administered to guinea pig; how it was run: as §1
Cavia porcellus [26] = assay: Effect on bleeding time when a dose of 3.0 ug/kg/min was administered to guinea pig; how it was run: as §1

`N=C(N)Nc1ccc(C(=O)NCC[C@H]2C(=O)N(CC(=O)O)CCN2C(=O)CNC(=O)c2ccc(NC(=N)N)cc2)cc1` showed a BT (Cavia porcellus [1]) of 800, an IC50 (Cavia porcellus [2]) of 97 nM and an ID50 (Cavia porcellus [3]) of 0.88 µg/min/kg. It also gave a Dissociation ratio [4] of less than 10.
In the case of `COC(=O)C[C@H]1C(=O)N(CC(=O)O)CCN1C(=O)CNC(=O)c1ccc(C(=N)N)cc1`, the IC50 (Cavia porcellus [5]) is reported as 43 nM, the IC50 (Homo sapiens [6]) is reported as 31 nM and the IC50 (Homo sapiens [7]) is reported as 31 nM. The IC50 [8] was 46 nM, the IC50 (Homo sapiens [9]) was 29 nM and the IC50 (Homo sapiens [10]) was 32 nM. For the same compound, the IC50 (Homo sapiens [11]) was 31 nM.
`N=C(N)c1ccc(C(=O)NCC(=O)N2CCN(CC(=O)O)C(=O)[C@@H]2CCCNC(=O)CCCCCN)cc1` showed an IC50 (Cavia porcellus [2]) of 160 nM, an ID50 (Cavia porcellus [3]) of 0.86 µg/min/kg and a BT (Cavia porcellus [12]) of 780. It also gave a Dissociation ratio [4] of less than 12.
`N=C(N)Nc1ccc(C(=O)NCCC[C@H]2C(=O)N(CC(=O)O)CCN2C(=O)CNC(=O)c2ccc(NC(=N)N)cc2)cc1` showed an IC50 (Cavia porcellus [5]) of 51 nM, an IC50 (Cavia porcellus [2]) of 51 nM and an IC50 (Homo sapiens [6]) of 59 nM. It also gave an ID50 (Cavia porcellus [3]) of 0.18 µg/min/kg, a BT (Cavia porcellus [13]) of 510 and an IC50 (Homo sapiens [7]) of 31 nM. It also gave an IC50 [8] of 79 nM, an IC50 (Homo sapiens [9]) of 30 nM and a Dissociation ratio [4] greater than 33. For the same compound, the IC50 (Homo sapiens [10]) was 91 nM and the IC50 (Homo sapiens [11]) was 31 nM.
With `N=C(N)c1ccc(C(=O)NCC(=O)N2CCN(CC(=O)O)C(=O)[C@@H]2CNC(=O)c2ccc(C(=N)N)cc2)cc1` the BT (Cavia porcellus [14]) was greater than 900, the IC50 (Cavia porcellus [2]) was 120 nM and the ID50 (Cavia porcellus [3]) was 0.72 µg/min/kg. For the same compound, the Dissociation ratio [4] was less than 6.
Work on `N=C(N)c1ccc(C(=O)NCC[C@H]2C(=O)N(CC(=O)O)CCN2C(=O)CNC(=O)c2ccc(C(=N)N)cc2)cc1` yielded an IC50 (Cavia porcellus [2]) of 190 nM, an ID50 (Cavia porcellus [3]) of 0.91 µg/min/kg and a BT (Cavia porcellus [15]) of 800. It also gave a Dissociation ratio [4] of less than 9.
Compound `N=C(N)Nc1ccc(C(=O)NC[C@H]2C(=O)N(CC(=O)O)CCN2C(=O)CNC(=O)c2ccc(C(=N)N)cc2)cc1` has an IC50 (Cavia porcellus [2]) of 85 nM, an ID50 (Cavia porcellus [3]) of 0.66 µg/min/kg and a Dissociation ratio [4] of 10. It also gave a BT (Cavia porcellus [16]) of 660.
`N=C(N)Nc1ccc(C(=O)NCC(=O)N2CCN(CC(=O)O)C(=O)[C@@H]2CNC(=O)c2ccc(NC(=N)N)cc2)cc1` gave an IC50 (Cavia porcellus [2]) of 140 nM, an ID50 (Cavia porcellus [3]) of 1 µg/min/kg and a BT (Cavia porcellus [12]) of 720. The Dissociation ratio [4] was less than 10.
`N=C(N)c1ccc(C(=O)NCCC[C@H]2C(=O)N(CC(=O)O)CCN2C(=O)CNC(=O)c2ccc(C(=N)N)cc2)cc1` showed an IC50 (Cavia porcellus [2]) of 37 nM, a BT (Cavia porcellus [17]) of 660 and an ID50 (Cavia porcellus [3]) of 0.19 µg/min/kg. It also gave a Dissociation ratio [4] of 12.
`N=C(N)Cc1ccc(C(=O)NC[C@H]2C(=O)N(CC(=O)O)CCN2C(=O)CNC(=O)c2ccc(C(=N)N)cc2)cc1` gave an IC50 (Cavia porcellus [2]) of 57 nM, an ID50 (Cavia porcellus [3]) of 0.42 µg/min/kg and a BT (Cavia porcellus [18]) of 760. For the same compound, the Dissociation ratio [4] was less than 10.
For `N=C(N)NCCCC(=O)NCCC[C@H]1C(=O)N(CC(=O)O)CCN1C(=O)CNC(=O)c1ccc(C(=N)N)cc1`, the IC50 (Cavia porcellus [2]) was 88 nM, the ID50 (Cavia porcellus [3]) was 0.47 µg/min/kg and the BT (Cavia porcellus [12]) was 620. It also gave a Dissociation ratio [4] of 21.
Work on `N=C(N)Nc1ccc(C(=O)NCCC[C@H]2C(=O)N(CC(=O)O)CCN2C(=O)CNC(=O)c2ccc(C(=N)N)cc2)cc1` yielded a BT (Cavia porcellus [19]) of 490, an IC50 (Cavia porcellus [2]) of 19 nM and an ID50 (Cavia porcellus [3]) of 0.087 µg/min/kg. It also gave a BT (Cavia porcellus [20]) greater than 900 and a Dissociation ratio [4] of 16.
`N=C(N)Nc1ccc(C(=O)NCC[C@H]2C(=O)N(CC(=O)O)CCN2C(=O)CNC(=O)c2ccc(C(=N)N)cc2)cc1` showed a BT (Cavia porcellus [21]) of 820, a BT (Cavia porcellus [22]) of 410 and an IC50 (Cavia porcellus [2]) of 37 nM. For the same compound, the ID50 (Cavia porcellus [3]) was 0.12 µg/min/kg and the Dissociation ratio [4] was 21.
`COc1ccc(C[C@H](NC(=O)c2ccc(C(=N)N)cc2)C(=O)N2CCN(CC(=O)O)C(=O)[C@@H]2CCCNC(=O)c2ccc(C(=N)N)cc2)cc1` showed an IC50 (Cavia porcellus [2]) of 23 nM, an ID50 (Cavia porcellus [3]) of 0.021 µg/min/kg and a Dissociation ratio [4] of 10.
`N=C(N)c1ccc(C(=O)NCC(=O)N2CCN(CC(=O)O)C(=O)[C@@H]2CCCNC(=O)CCCCN)cc1` showed an IC50 (Cavia porcellus [2]) of 210 nM, an ID50 (Cavia porcellus [3]) of 0.94 µg/min/kg and a BT (Cavia porcellus [23]) of 490. It also gave a Dissociation ratio [4] greater than 5.
`N=C(N)Cc1ccc(C(=O)NCCC[C@H]2C(=O)N(CC(=O)O)CCN2C(=O)CNC(=O)c2ccc(C(=N)N)cc2)cc1` gave a BT (Cavia porcellus [14]) of 620, an IC50 (Cavia porcellus [2]) of 67 nM and an ID50 (Cavia porcellus [3]) of 0.41 µg/min/kg. The Dissociation ratio [4] was 10.
In the case of `N=C(N)c1ccc(C(=O)NCCCC[C@H]2C(=O)N(CC(=O)O)CCN2C(=O)CNC(=O)c2ccc(C(=N)N)cc2)cc1`, the IC50 (Cavia porcellus [2]) is reported as 150 nM, the ID50 (Cavia porcellus [3]) is reported as 0.79 µg/min/kg and the Dissociation ratio [4] is reported as 6. It also gave a BT (Cavia porcellus [24]) of 620.
Compound `COc1ccc(C[C@H](NC(=O)c2ccc(C(=N)N)cc2)C(=O)N2CCN(CC(=O)O)C(=O)[C@@H]2CCCCNC(=O)c2ccc(C(=N)N)cc2)cc1` has an IC50 (Cavia porcellus [2]) of 12 nM, a BT (Cavia porcellus [25]) greater than 900 and an ID50 (Cavia porcellus [3]) of 0.041 µg/min/kg. For the same compound, the Dissociation ratio [4] was less than 5.
`N=C(N)c1ccc(C(=O)NCC(=O)N2CCN(CC(=O)O)C(=O)[C@@H]2CCCNC(=O)c2ccc(CCN)cc2)cc1` showed an IC50 (Cavia porcellus [2]) of 81 nM, an ID50 (Cavia porcellus [3]) of 0.56 µg/min/kg and a BT (Cavia porcellus [13]) of 860. For the same compound, the BT (Cavia porcellus [26]) was 270 and the Dissociation ratio [4] was 11.
